# A selection: hits, their analogues and other compounds. The true share with any hit is near 1.4%.
# DAGLB inh = DAGLB lipase inhibitors, primary screen, biochemical, fluorescence, HTS; Diacylglycerol lipase-beta (Homo sapiens), Q8NCG7; HEK293T DAGLB membrane lysate, EnzChek fluorogenic substrate; inhibition, % at 5.17 µM; 340,000 tested, 0.059% active; AID 504411, 2011; in the data active = inhibition above about 34%;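 also: 0% = enzyme with vehicle and 100% = wells lacking enzyme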
# Target sequence (Q8NCG7 whole entry, looked up): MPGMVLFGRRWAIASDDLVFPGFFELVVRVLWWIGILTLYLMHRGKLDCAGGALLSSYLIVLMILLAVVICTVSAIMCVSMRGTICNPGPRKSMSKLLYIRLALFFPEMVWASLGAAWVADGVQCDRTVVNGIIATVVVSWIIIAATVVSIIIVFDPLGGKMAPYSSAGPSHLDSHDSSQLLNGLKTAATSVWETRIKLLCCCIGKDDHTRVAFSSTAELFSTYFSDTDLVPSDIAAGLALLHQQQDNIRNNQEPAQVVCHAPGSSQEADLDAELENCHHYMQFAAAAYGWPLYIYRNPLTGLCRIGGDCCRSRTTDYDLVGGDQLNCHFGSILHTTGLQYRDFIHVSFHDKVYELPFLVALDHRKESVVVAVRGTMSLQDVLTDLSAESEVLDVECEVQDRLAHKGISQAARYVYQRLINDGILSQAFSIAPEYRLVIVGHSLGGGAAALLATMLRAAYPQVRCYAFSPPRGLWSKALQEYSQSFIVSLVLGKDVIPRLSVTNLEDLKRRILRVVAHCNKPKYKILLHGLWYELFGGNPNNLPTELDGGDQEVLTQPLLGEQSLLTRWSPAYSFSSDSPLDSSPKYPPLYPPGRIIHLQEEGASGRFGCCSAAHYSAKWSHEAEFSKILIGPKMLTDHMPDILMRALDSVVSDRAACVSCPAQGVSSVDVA
# DDE Tn6 FP inh = inhibitors of Tn6 peptide binding to fibrin DD(E), primary screen, biochemical, fluorescence polarization, human fibrin, Tn6 probe; Fibrinogen beta chain (Homo sapiens), P02675; Fibrin DD(E) TRITC-Tn6 fluorescence polarization displacement; inhibition, % at 8.3 µM; 370,000 tested, 0.21% active; AID 720509, 2013;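 active = inhibition above a per-campaign cutoff: mean of compounds within control limits plus 3 SD, cut at about 15% in these data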;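 also: 0% = median of all compound wells on the plate and 100% = blocking peptide control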
# H9c2 protect = cardioprotection against H2O2-induced cell death, primary screen, uHTS, H9c2 cells, ATPLite luminescence; H9c2 cardiomyocytes, H2O2 injury protection, 2 h; protection from H2O2 cell death, % at 20 µM; 360,000 tested, 0.63% active;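 active = compounds giving at least 50% protection of heart cells from peroxide-induced death in the single-dose screen, raw or plate-pattern-corrected value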;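 also: 0% = DMSO wells with peroxide and 100% = DMSO wells without peroxide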
# TAG inh = inhibitors of triacylglycerol accumulation, primary screen, cell-based, uHTS, fluorescence, H9c2. H9c2 cells, Nile Red lipid (TAG) fluorescence; cells loaded with 200 µM oleic acid. inhibition, % at 12.5 µM. 230,000 tested, 0.66% active. AID 651582, 2012;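 active = pattern-corrected inhibition of lipid staining of at least 50% with the nuclear-stain viability signal not falling by more than 50%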;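 also: 0% = DMSO wells and 100% = triacsin C control wells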
# MT1-MMP act inh = blockers of MT1-MMP proenzyme processing, primary screen, HT1080 RFP-PRO-GFP cells, GFP/RFP fluorescence. Matrix metalloproteinase-14 (Homo sapiens), P50281. GFP/RFP ratio fluorescence, overnight; percent of plate control window, DMSO zero. GFP/RFP ratio change, % at 20 µM. 360,000 tested, 0.061% active;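 active = GFP/RFP ratio change of at least 30% with cell ATP level not reduced by more than half and red fluorescence within 50% of control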
#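 Test system: HT1080 RFP-PRO-GFP cells; Benchmarks: DMSO and RFP-L50D-GFP cell wells; Timing: cells overnight before dosing, compound overnight, 37 °C, 5% CO2; Compound: one 20 µM compound dose with 1% DMSO; Read-out: GFP/RFP fluorescence ratio.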
# DDE Tn7 FP inh = inhibitors of Tn7 peptide binding to fibrin DD(E), primary screen, biochemical, fluorescence polarization, human fibrin, Tn7 probe; FP displacement of FITC-Tn7 peptide from fibrin DD(E); 0% = median of compound wells per plate; inhibition, % at 8.3 µM; 370,000 tested, 0.13% active;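 active = inhibition above the mean of compounds falling within the control limits plus 3 SD of them, cut at about 14% in these data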;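 also: 0% = plate median of compound wells and 100% = 10 µM Aha-Tn7 peptide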
#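 system = human fibrin DD(E) protein | quantity = DD(E) 2 µM final | medium = Tris/NaCl/CaCl2 buffer, pH 7.8 | also added = labelled Tn7 tracer, 0.1 µM | compound dosing = single point at 8.3 µM | timing = compound with protein 10 min, then 3 h after probe, room temperature | signal = FP measurement | benchmarks = Aha-Tn7 high control | repeats = one replicate per compound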
# DDE Tn7 confirm = inhibitors of Tn7 peptide binding to fibrin DD(E), confirmation, biochemical, fluorescence polarization, human fibrin, Tn7 probe; shares compounds with DDE Tn7 FP inh; FP displacement of TRITC-Tn7 peptide from DD(E); 0% set at plate's compound-well median; inhibition, % at 8.3 µM; 460 tested, 5% active;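 active = inhibition above the campaign cutoff, the mean of compounds within control limits plus 3 SD, cut at about 14% in these data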;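 also: 100% = median FP of high control wells holding Aha-Tn7 inhibitor peptide; displacers lower polarization since freed probe rises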
# DDE Tn7 FP ctr = counter-screen for inhibitors of Tn7 peptide binding to fibrin DD(E). inhibition, % at 8.3 µM. shares compounds with DDE Tn7 FP inh. TRITC-Tn7 probe displacement, fluorescence polarization. 460 tested, 3% active;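 active = inhibition above the cutoff, the mean of compounds lying between the control bounds plus 3 SD of those compounds, cut at about 17% in these data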;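 also: 0% = median of compound sample wells and 100% = excess unlabeled Aha-Tn7 peptide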
# * hit, by the source's call; x = not tested or not shown; ! = a repeat was not active.
SMILES,DAGLB inh,DDE Tn6 FP inh,H9c2 protect,TAG inh,MT1-MMP act inh,DDE Tn7 FP inh,DDE Tn7 confirm,DDE Tn7 FP ctr
O=C(C[C@H]1C[C@H](C(=O)N2CCOCC2)[C@@]2(CCC3CCCC3)c3[nH]c4cc(-c5ccco5)ccc4c3CCN2C1=O)NCc1cccc(C(F)(F)F)c1,6,3,-13,39,-11,4,x,x
COC(=O)C1=CC[C@@H](NC(=O)OC(C)(C)C)[C@H](O)[C@H]1O[Si](C)(C)C(C)(C)C,x,-7,x,x,x,-6,x,x
CCN(CC)CCCNc1ccc2ncn3c4ccc(O)cc4c(=O)c1c23,-45,4,-1,-103,-112,40*,13,-4
COc1cc(O)c(C(CCN2CCOCC2)c2ccc(N(C)C)cc2)c(OC)c1 (centres undefined),2,10,10,0,4,14*,-7,-6
Cc1ccc(C2CC(=O)Nc3cc4c(cc32)OCO4)o1 (centres undefined),-1,14,-4,x,-4,15*,6,3
COc1cc2c(c(OC)c1OC)-c1ccc(NCc3ccccc3)c(=O)cc1C(NC(C)=O)CC2 (centres undefined),1,-1,8,24,21,15*,-7,-11
Cc1ccc(NC(=O)Cn2c(O)c(N=NC(N)=O)c3ccccc32)cc1,1,0,-10,-4,0,14*,3,3
Cc1cc2nc3c(=O)[nH]c(=S)[nH]c3nc2cc1NC(=O)C(F)(F)F,-38,4,3,x,-46,16*,-7,-10
CC(=O)Nc1ccc(Nc2c3c4c(cccc4n(C)c2=O)C(=O)c2ccccc2-3)cc1,27,-2,24,x,-157,19*,12,8
COc1ccc(NC(=O)CSc2nnc(Cc3ccc(C)cc3)c(=O)n2N)cc1OC,2,-7,5,37,-1,10,x,x
CC(=O)N1CCN(c2cc(-c3ccco3)nc3cc(-c4ccccc4)nn23)CC1,x,-2,x,x,x,5,x,x
CC(=O)Nc1ccc(NC(=O)C2(C)Cc3c(-c4cccc(C(N)=O)c4)ccnc3O2)cc1 (centres undefined),x,-3,8,3,0,2,x,x
Cc1ccc(CSc2nnc3ccc(-c4ccncc4)nn23)cc1,-4,2,2,0,-8,14*,0,-1
N#Cc1ccc(Cl)cc1NC(=O)COC(=O)c1cccc(S(=O)(=O)N2CCOCC2)c1,-4,4,-2,-7,3,14*,6,-5
CCOc1ccc(NC(=O)CN2CCN(CC(=O)Nc3ccc4c(c3)OCCO4)CC2)cc1,0,-1,1,-13,2,15*,-1,-4
CC1Cc2cc(/C=C3/SC(=S)NC3=O)ccc2O1 (centres undefined),13,5,-11,-3,-3,-3,x,x
CCc1nc2ccccc2c(C(=O)OCC(=O)C(C)(C)C)c1C,-6,1,8,x,-3,-1,x,x
CCCCn1c(=O)[nH]c2nc3cc(N)ccc3nc2c1=O,-90,8,12,x,-168,25*,-12,0
COC(=O)C1CN(C2CCCC2)CCS(=O)(=O)N1Cc1cn(Cc2ccc(OC)cc2)nn1 (centres undefined),x,2,x,x,x,-9,x,x
Cc1cccc(NC(=O)CCS(=O)(=O)c2ccccc2)n1,3,5,2,x,4,14*,6,-2
N/C(=N\OC(=O)c1ccc2c(c1)OCO2)c1ccncc1,0,-3,-13,-6,4,15*,8,4

# Screens from PubChem.
